The source of these data is ChEMBL document CHEMBL4043073, “Boronic Acid Modifications Enhance the Anti-Influenza A Virus Activities of Novel Quindoline Derivatives” (J Med Chem, 2017).

Calls of active or inactive are those of the source. The calls are words filed in the database; no cut-off is given here.

One data set deals with NCI-H1299. Briefly: Cytotoxicity against human H1299 cells at 20 uM after 48 hrs by resazurin based fluorescence method. Format: cell-based. As to conditions: nci-h1299, 48 h. The gist of the method:
(§1)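 Confluent MDCK, A549 or H1299 cells exposed in triplicate to compound for 48 h at 37 °C (A549/H1299 at 20 μM). Resazurin added to 0.2 mg/mL final for 16 h. Fluorescence read at ex 544 / em 595 nm; viability as % of untreated.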

Data set [1] can be described thus: Drug uptake in human A549 cell nucleus at 20 uM after 4 hrs by DAPI staining based confocal microscopic analysis. In kind it is ADME. Particulars: a549, 4 h. The gist of the method:
(§2)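 A549 cells incubated with 20 μM compound 4 h at 37 °C, then fixed and DAPI-stained. Compound intrinsic fluorescence located by confocal microscopy.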

In data set [2] the test system is Influenza A virus. In words: Antiviral activity against Influenza A virus (A/swine/Minnesota/02719/2009(H3N2)) infected in MDCK cells assessed as virus yeild reduction preincubated with virus at 37 degC for 1 hr followed by viral infection for 1 hr measured after 3 days by crystal violet staining based plaque assay. In kind it is functional, cell-based. The method, boiled down: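 Plaque reduction: about 50–100 PFU/well of PR8, Cal09 or Minnesota preincubated with compound (0–10 μM) 1 h at 37 °C. Mixture then adsorbed to MDCK monolayers 1 h at 4 °C. Overlay was DMEM with 1.5% agarose, DEAE-dextran and 1 μg/mL TPCK-trypsin for 3 days at 37 °C. Glutaraldehyde fix, crystal violet stain, plaque count; IC50 derived; n = 4.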

The next data set relates to A549. Briefly: Cytotoxicity against human A549 cells at 20 uM after 48 hrs by resazurin based fluorescence method. In kind it is cell-based. As to conditions: a549, 48 h. The gist of the method:
as §1
On the technique in general: Alamar Blue is a resazurin reagent that responds to reducing activity.

The test system of data set [3] is Influenza A virus. In words: Antiviral activity against Influenza A virus (A/Puerto Rico/8/34(H1N1)) infected in MDCK cells assessed as reduction in virus titer at 10 uM preincubated with virus for 1 hr followed by viral infection measured after 24 hrs by crystal violet staining based plaque assay. Format: functional, cell-based. As to conditions: A/Puerto Rico/8/1934(H1N1). The method, boiled down:
(§3)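 PR8 (MOI 1.0) preincubated with compound (2.5–10 μM) 1 h at 37 °C, then used to infect MDCK cells. After adsorption, medium with the same compound concentration was added. At 24 h p.i. supernatant virus titer was measured by plaque assay; n = 3.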

Data set [4] in a line: Cytotoxicity against MDCK cells after 48 hrs by resazurin based fluorescence method. Format: cell-based, Canis lupus familiaris. Particulars: dog. The method, boiled down:
as §1

The nature of data set [5]: (§4) Antiviral activity against Influenza A virus (A/California/04/2009(H1N1)) infected in MDCK cells assessed as reduction in viral HA titer by measuring reduction in chicken RBC […] after 24 hrs by hemagglutination test. Format: functional, cell-based. The method, boiled down:
(§5)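 MDCK cells infected at MOI 3.0 (single-cycle) with PR8, Cal09 or swine H3N2 Minnesota, then treated with compound for 24 h. Supernatant HA titers were read by 2-fold serial dilution with an equal volume of 1% chicken RBCs, 60 min at 4 °C. Expressed as percent of untreated-cell HA titer; IC50 derived; n = 4.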

The test system of data set [6] is Influenza A virus (A/California/04/2009(H1N1)). The data set is described as §4. In kind it is functional, cell-based. The gist of the method:
as §5

Data set [7] deals with Influenza A virus. Briefly: Antiviral activity against Influenza A virus (A/Puerto Rico/8/34(H1N1)) infected in MDCK cells assessed as virus yeild reduction at 10 uM preincubated with virus for 1 hr followed by viral infection for 1 hr measured at 24 hrs post infection by crystal violet staining based plaque assay. Format: functional, cell-based. As to conditions: A/Puerto Rico/8/1934(H1N1). The method, boiled down: as §3

For data set [8], the system named is Influenza A virus. In words: Antiviral activity against Influenza A virus (A/Puerto Rico/8/34(H1N1)) infected in MDCK cells assessed as virus yeild reduction at 10 uM treated post 1 hr of viral adsorption measured at 24 hrs post infection by crystal violet staining based plaque assay. Format: functional, cell-based. As to conditions: A/Puerto Rico/8/1934(H1N1). The gist of the method:
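Time-of-addition on MDCK cells, PR8 MOI 1.0, 10 μM compound. Three arms: cells pretreated before infection; compound present during adsorption 1 h at 4 °C; or compound added after removal of unadsorbed virus. Virus yield at 24 h p.i. by plaque assay; n = 3.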

In data set [9] the test system is Influenza A virus (A/Puerto Rico/8/1934(H1N1)). Briefly: Inhibition of Influenza A virus (A/Puerto Rico/8/34(H1N1)) hemagglutinin mediated chicken erythrocytes aggregation at 10 uM after 60 mins by hemagglutination test. In kind it is cell-based. The gist of the method:
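Hemagglutination inhibition: PR8-induced aggregation of chicken erythrocytes tested with 10 μM compound; anti-HA antibody (0.625–5 μg/mL) as comparator.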

The test system is the same in data set [10]. In words: Inhibition of Influenza A virus (A/Puerto Rico/8/34(H1N1)) neuraminidase using MUNANA as substrate preincubated for 30 mins followed by substrate addition measured after 30 mins by fluorescence assay relative to control. The method, boiled down:
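Inactivated PR8 virus supernatant mixed with compound (10 μM) in 33 mM MES […], 4 mM CaCl2 for 30 min at 37 °C. MUNANA (20 μM) was added for 30 min at 37 °C and the reaction stopped with glycine/ethanol pH 10.7. Fluorescence read at ex 360 / em 440 nm; zanamivir 10 μM as reference; n = 3.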

For data set [11], the species on record is Canis lupus familiaris. In words: Inhibition of MAPK signaling-mediated nuclear import of viral RNP in MDCK cells infected with Influenza A virus (A/Puerto Rico/8/34(H1N1)) assessed as ERK1/2 phosphorylation at 5 uM preincubated with virus for 1 hr followed by viral infection after 4 hrs by Western blot method relative to control (reference value: 1.4). Format: cell-based. The method, boiled down:
(§6)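 PR8 (MOI 1.0) pretreated with compound 1 h at 37 °C, then MDCK cells were kept in infecting medium with 5 or 10 μM for 4 h; ribavirin 50 μg/mL as comparator. Lysates were immunoblotted for phospho-ERK1/2, p38, NF-κB or Akt, with β-actin/GAPDH loading controls and AP/NBT-BCIP detection. Densitometry was normalised to uninfected cells (= 1.0); n = 3.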
On the technique in general: In western blotting, separated proteins are transferred to a membrane and probed.

The species named for data set [12] is Canis lupus familiaris. In words: Inhibition of MAPK signaling-mediated nuclear import of viral RNP in MDCK cells infected with Influenza A virus (A/Puerto Rico/8/34(H1N1)) assessed as ERK1/2 phosphorylation at 10 uM preincubated with virus for 1 hr followed by viral infection after 4 hrs by Western blot method relative to control (reference value: 1.4). Format: cell-based. The gist of the method: as §6

Data set [13] is filed under the species Canis lupus familiaris. Briefly: Inhibition of NFkappaB activation-mediated viral RNA synthesis in MDCK cells infected with Influenza A virus (A/Puerto Rico/8/34(H1N1)) assessed as NF-kB phosphorylation level at 10 uM preincubated with virus for 1 hr followed by viral infection measured after 4 hrs by Western blot method relative to control (reference value: 1.8). In kind it is cell-based. The gist of the method:
as §6

Data set [14] can be described thus: Drug uptake in human A549 cell cytoplasm at 20 uM after 4 hrs by DAPI staining based confocal microscopic analysis. In kind it is ADME. Particulars: a549, 4 h. The method, boiled down: as §2
The nature of data set [15]: Drug uptake in human A549 cell membranes at 20 uM after 4 hrs by DAPI staining based confocal microscopic analysis. Format: ADME. As to conditions: a549, 4 h. The method, boiled down: as §2
Data set [16] in a line: Selectivity index, ratio of CC50 for MDCK cells to IC50 for Influenza A virus (A/Puerto Rico/8/34(H1N1)) infected in MDCK cells by plaque assay. Format: toxicity, cell-based. As to conditions: dog, read-out: Ratio CC50/IC50.
The test system of data set [17] is Influenza A virus. In words: Antiviral activity against Influenza A virus (A/Puerto Rico/8/34(H1N1)) infected in MDCK cells assessed as reduction in virus-induced cytopathic effect after 48 hrs by crystal violet staining based assay. Particulars: A/Puerto Rico/8/1934(H1N1). Format: functional, cell-based. The gist of the method:
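MDCK cells infected with PR8 at MOI 0.1; compounds added in triplicate after inoculum removal. After 48 h cells were fixed with 4% formaldehyde and stained with 0.1% crystal violet. Dye was methanol-solubilised and read at 570 nm; IC50 was the concentration halving CPE.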
On the technique in general: Damage to the host cells serves as the signal in cytopathic effect assays.

In general, IC50 refers to the concentration needed to halve the response being measured. The term CC50 denotes the concentration that lowers cell viability or growth by half. A lower CC50 goes with greater toxicity to the cells. What is called inhibition is the percentage by which the read-out fell short of the control. Regarding `O=C(Nc1ccccc1Nc1c2ccccc2nc2c1[nH]c1ccccc12)c1cccc(B(O)O)c1`, the results for the Activity result (in the data set with NCI-H1299; with A549; in data set [6]) were “Non-Toxic”, “Non-Toxic” and “Dose-dependent effect”, respectively. The Drug uptake result is “Not Active” in data set [1], “Active” in [14] and “Active” in data set [15]. The IC50 turned out to be 2.3 µM with Influenza A virus [2], 2.5 µM in the data set with Influenza A virus [3], 4.3 µM in data set [5] and 5.1 µM in the data set on Influenza A virus [17]. This molecule also displayed a CC50 at 48 h in [4] of 142 µM. Also, the outcome in the data set with Influenza A virus [7] was Active. Further, the result with Influenza A virus [8] was inactive. The inhibition result in [9] is “inactive”. In data set [10], this molecule showed an inhibition of 72%. Also, the values for the fold change (FC) in the data set filed under Canis lupus familiaris [11], in the data set listed under Canis lupus familiaris [12] and in the data set filed under Canis lupus familiaris [13] were 0.7, 0.6 and 0.4, respectively. Besides, the selectivity ratio in [16] lay within 56.8 to 64.6.
